According to ChEMBL document CHEMBL1135643, “Synthesis and biological activity of strongly fluorescent tricyclic analogues of acyclovir and ganciclovir” (2002):
≈ marks a conversion by molar mass, not a printed value.

How the values were obtained:
Type in all cases: functional
[1] = Minimum cytotoxic concentration in E6SM fibroblast cells; settings: Homo sapiens, read-out: Min cytotoxic concentration
[2] = Minimum inhibitory concentration against Herpes simplex Virus-1(KOS); settings: Human alphaherpesvirus 1
How it was run: (§1)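 Confluent E6SM fibroblast monolayers were infected with 100 CCID50 of virus (1 CCID50 infects 50% of inoculated cultures). After 1 h adsorption, residual virus was removed and cultures were incubated with 2- to 5-fold serial dilutions of compound. Inhibition of virus-induced cytopathicity was scored once the virus-infected controls reached full CPE (day 3 post-infection).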

[3] = Minimum inhibitory concentration against Herpes simplex Virus-2(196); settings: Human alphaherpesvirus 2; how it was run: as §1
[4] = Minimum inhibitory concentration against Herpes simplex Virus-2(Lyons); settings: Human alphaherpesvirus 2; how it was run: as §1
[5] = Minimum inhibitory concentration against Herpes simplex Virus-1 (KOS) (ACV); settings: Human alphaherpesvirus 1; how it was run: as §1
[6] = Minimum inhibitory concentration against Herpes simplex Virus-1(F); settings: Human alphaherpesvirus 1; how it was run: as §1
[7] = Minimum inhibitory concentration against Herpes simplex Virus-2(G); how it was run: as §1
[8] = Minimum inhibitory concentration against Herpes simplex Virus-1 (McIntyre); settings: Human alphaherpesvirus 1; how it was run: as §1

Row | MIC [2] [µM] | MIC [3] [µM] | MIC [4] [µM] | MIC [5] [µM] | MIC [6] [µM] | MIC ([7]; Human alphaherpesvirus 2) [µM] | MIC [8] [µM] | MIC ([7]; Human alphaherpesvirus 1) [µM] | SMILES | MCC [1] [µM]
1 | 2.8 (≈ 1.15 µg/mL) | 4.7 (≈ 1.93 µg/mL) | 4.7 (≈ 1.93 µg/mL) | 780 (≈ 320 µg/mL) | 4.7 (≈ 1.93 µg/mL) | 4.4 (≈ 1.81 µg/mL) | 4.7 (≈ 1.93 µg/mL) | – | CC(C)C(=O)Nc1ccc(-c2cn3c(O)c4ncn(COCCO)c4nc3n2)cc1 | 975
2 | 0.041 (≈ 0.0152 µg/mL) | 0.207 (≈ 0.0769 µg/mL) | 0.207 (≈ 0.0769 µg/mL) | 69 (≈ 25.6 µg/mL) | 0.041 (≈ 0.0152 µg/mL) | 0.96 (≈ 0.356 µg/mL) | 0.207 (≈ 0.0769 µg/mL) | – | OCC(CO)OCn1cnc2c(O)n3cc(-c4ccc(O)cc4)nc3nc21 | 1080
3 | 0.675 (≈ 0.23 µg/mL) | 0.375 (≈ 0.128 µg/mL) | 0.225 (≈ 0.0768 µg/mL) | 234 (≈ 79.9 µg/mL) | 0.225 (≈ 0.0768 µg/mL) | 0.675 (≈ 0.23 µg/mL) | 0.225 (≈ 0.0768 µg/mL) | – | OCCOCn1cnc2c(O)n3cc(-c4ccc(O)cc4)nc3nc21 | 703
4 | 0.049 (≈ 0.0203 µg/mL) | 0.186 (≈ 0.0769 µg/mL) | 0.186 (≈ 0.0769 µg/mL) | 23 (≈ 9.51 µg/mL) | 0.062 (≈ 0.0256 µg/mL) | 97 (≈ 40.1 µg/mL) | 0.186 (≈ 0.0769 µg/mL) | – | CC(=O)Oc1ccc(-c2cn3c(O)c4ncn(COC(CO)CO)c4nc3n2)cc1 | 968
5 | 0.03 (≈ 0.00766 µg/mL) | 0.1 (≈ 0.0255 µg/mL) | 0.045 (≈ 0.0115 µg/mL) | 7.5 (≈ 1.91 µg/mL) | 0.045 (≈ 0.0115 µg/mL) | 0.06 (≈ 0.0153 µg/mL) | 0.04 (≈ 0.0102 µg/mL) | – | Nc1nc2c(ncn2COC(CO)CO)c(=O)[nH]1 [GANCICLOVIR] | 392
6 | 15 (≈ 5.75 µg/mL) | 8.3 (≈ 3.18 µg/mL) | 8.3 (≈ 3.18 µg/mL) | 126 (≈ 48.3 µg/mL) | 5 (≈ 1.92 µg/mL) | 15 (≈ 5.75 µg/mL) | 5 (≈ 1.92 µg/mL) | – | NC(=O)Nc1ccc(-c2cn3c(O)c4ncn(COCCO)c4nc3n2)cc1 | 209
7 | 6.7 (≈ 2.56 µg/mL) | 25 (≈ 9.56 µg/mL) | 25 (≈ 9.56 µg/mL) | 25 (≈ 9.56 µg/mL) | 5 (≈ 1.91 µg/mL) | 8.4 (≈ 3.21 µg/mL) | 25 (≈ 9.56 µg/mL) | – | CC(=O)Nc1ccc(-c2cn3c(O)c4ncn(COCCO)c4nc3n2)cc1 | 126
8 | 0.601 (≈ 0.23 µg/mL) | 0.2 (≈ 0.0767 µg/mL) | 0.2 (≈ 0.0767 µg/mL) | 626 (≈ 240 µg/mL) | 0.2 (≈ 0.0767 µg/mL) | – | 0.2 (≈ 0.0767 µg/mL) | 0.601 (≈ 0.23 µg/mL) | CC(=O)Oc1ccc(-c2cn3c(O)c4ncn(COCCO)c4nc3n2)cc1 | 1040
9 | 0.832 (≈ 0.384 µg/mL) | 0.832 (≈ 0.384 µg/mL) | 0.832 (≈ 0.384 µg/mL) | 694 (≈ 320 µg/mL) | 0.166 (≈ 0.0766 µg/mL) | 0.83 (≈ 0.383 µg/mL) | 0.166 (≈ 0.0766 µg/mL) | – | O=C(Oc1ccccc1)Oc1ccc(-c2cn3c(O)c4ncn(COCCO)c4nc3n2)cc1 | 867
10 | 0.341 (≈ 0.0768 µg/mL) | 1 (≈ 0.225 µg/mL) | 1 (≈ 0.225 µg/mL) | 249 (≈ 56.1 µg/mL) | 0.341 (≈ 0.0768 µg/mL) | 0.242 (≈ 0.0545 µg/mL) | 0.341 (≈ 0.0768 µg/mL) | – | Nc1nc2c(ncn2COCCO)c(=O)[nH]1 [ACYCLOVIR] | 1780
11 | 0.008 (≈ 0.00393 µg/mL) | 0.781 (≈ 0.384 µg/mL) | 0.156 (≈ 0.0767 µg/mL) | 19 (≈ 9.34 µg/mL) | 0.031 (≈ 0.0152 µg/mL) | 0.417 (≈ 0.205 µg/mL) | 0.781 (≈ 0.384 µg/mL) | – | O=C(Oc1ccccc1)Oc1ccc(-c2cn3c(O)c4ncn(COC(CO)CO)c4nc3n2)cc1 | 814
12 | 0.116 (≈ 0.0512 µg/mL) | 0.87 (≈ 0.384 µg/mL) | 0.174 (≈ 0.0768 µg/mL) | 22 (≈ 9.71 µg/mL) | 0.035 (≈ 0.0155 µg/mL) | 0.116 (≈ 0.0512 µg/mL) | 0.174 (≈ 0.0768 µg/mL) | – | CC(C)C(=O)Oc1ccc(-c2cn3c(O)c4ncn(COC(CO)CO)c4nc3n2)cc1 | 906
13 | 0.56 (≈ 0.23 µg/mL) | 0.933 (≈ 0.384 µg/mL) | 0.933 (≈ 0.384 µg/mL) | 583 (≈ 240 µg/mL) | 0.311 (≈ 0.128 µg/mL) | 0.622 (≈ 0.256 µg/mL) | 0.187 (≈ 0.0769 µg/mL) | – | CC(C)C(=O)Oc1ccc(-c2cn3c(O)c4ncn(COCCO)c4nc3n2)cc1 | 972

Row | SMILES | MIC [2] [µM] | MIC [3] [µM] | MIC [4] [µM] | MIC [5] [µM] | MIC [6] [µM] | MIC ([7]; Human alphaherpesvirus 2) [µM] | MIC [8] [µM] | MIC ([7]; Human alphaherpesvirus 1) [µM] | MCC [1] [µM]
14 | O=C(Nc1ccc(-c2cn3c(O)c4ncn(COCCO)c4nc3n2)cc1)Oc1ccccc1 | 1.1 (≈ 0.506 µg/mL) | 1.4 (≈ 0.645 µg/mL) | 1.4 (≈ 0.645 µg/mL) | 174 (≈ 80.1 µg/mL) | 0.834 (≈ 0.384 µg/mL) | 2.5 (≈ 1.15 µg/mL) | 0.834 (≈ 0.384 µg/mL) | – | 869
